Experimental data taken from PubChem BioAssay.
Records with an inconclusive call do not appear.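 How the source made its calls, unless noted: active means inhibition over a set limit, the all-compound mean plus 3 SD, in both replicate runs; inconclusive means over that limit in just one replicate run; inactive means at or under that limit in both runs.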

Columns and labels:
[1] = OD615 S. cerevisiae growth inhibition, permissive medium, pilot counter-assay, permissive growth control for S. cerevisiae lifespan shortening project (AID 705;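 active means growth inhibition above 25% in both replicates, a cutoff set 3 SD above the mean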); conditions: OD615, 24 h, at 10 µM, hits give high values
In short: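 Test system: Saccharomyces cerevisiae strain carrying genetically modified DeaD replicative-lifespan system; buffer or medium: SC raffinose/galactose permissive medium; dosing: one dose 10 µM, DMSO 0.25% final; times: 24 h exposure, 30 °C; measured by: OD at 615 nm; read-out basis: growth inhibition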

[2] = Restrictive medium S. cerevisiae growth inhibition, OD615, pilot screen of yeast lifespan reduction project, restrictive growth control (AID 706;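 active means growth inhibition above a set limit, 3 SD over mean compound inhibition, in both replicates, cut at about 43% in these data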;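 further: modified DeaD lifespan yeast strain shifted to restrictive glucose medium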); conditions: OD615, 48 h, at 10 µM, hits give high values
In short: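 material = engineered S. cerevisiae DeaD strain | buffer or medium = glucose-based CSMM-D restrictive medium | dosing = one concentration, 10 µM final, 0.25% DMSO | schedule = 4 h pre-growth plus 48 h compound exposure, 30 °C | detection = OD615 absorbance reading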

[3] = viability gain of MRP-1-high H69AR cells under doxorubicin, pilot screen, MRP-1 activator project, CellTiter-Glo, duplicate (AID 807;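 active means viability increase at or above a cutoff of the median across tested compounds plus 3 SD, cut at about 8.5% in these data, passing the limit was not always enough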;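 further: compound pretreatment 18-22 h then 72 h combined with doxorubicin; 0% = doxorubicin alone and 100% = vehicle without doxorubicin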); conditions: H69AR viability with doxorubicin, CellTiter-Glo luminescence; at 10 µM; hits give high values
[4] = growth suppression of beta-catenin knockout HCT116, pilot screen, human colon tumor cells (AID 823;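 active means cell viability at or below a set limit in both duplicate runs, the limit being the all-compound median minus 4 SD, cut at about 23% in these data, passing the limit was not always enough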;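 further: 0% = wells killed by 20 µM Hyamine and 100% = untreated DMSO cell wells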); conditions: CellTiter-Glo, 60 h, at 10 µM, hits give low values
[5] = growth suppression of PTEN-deleted HCT116, pilot screen, cell-based, HCT116 clonal line, CellTiter-Glo (AID 824;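 active means viability at or below 27.92% in each of two runs, the all-compound median minus 4 SD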;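 further: 0% = 20 µM Hyamine control and 100% = vehicle cell control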); conditions: 60 h, at 10 µM, hits give low values
[6] = inhibitors of the yeast RAM network, pilot screen, dse1pr::URA3 reporter, 5-FOA selection (AID 869);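 further: 0% = DMSO wells with no growth and 100% = 10 µM 1-NA-PP1 with full growth; RAM network block rescues cells from 5-FOA so hits raise OD615 growth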; conditions: S. cerevisiae dse1pr::URA3 5-FOA growth, OD615, 2 d; at 10 µM; hits give high values; strain carries analog-sensitive mutant Cbk1 kinase
[7] = RAM signaling pathway blockade in yeast – S. cerevisiae, Pdr1DBD-CYC8 efflux-inhibited sensitized strain, primary screen (AID 1298;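 active means RAM network inhibition above 8.4% in each of two replicates, 3 SD over the compound average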;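 further: 0% = DMSO untreated cells without growth and 100% = 10 µM 1-NA-PP1 full growth; higher means more yeast growth rescued from 5-FOA killing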); conditions: S. cerevisiae cbk1-as DSE1-URA3 strain, 5-FOA growth OD615, 2 d; at 50 µM; hits give high values

c1ccc(-c2ccccc2-n2cnnn2)cc1
inactive: growth inhibition [1] 4.66% | growth inhibition [2] 3.99% | viability increase [3] -0.54% | viability [4] 97.3% | viability [5] 95.3% | inhibition [6] 1.77% | RAM network inhibition [7] 0.51%

C=CCN(c1ccccc1)S(=O)(=O)c1ccc2c(c1)oc(=O)n2C
inactive: growth inhibition [1] -15.1% | growth inhibition [2] -18.7% | viability increase [3] -2.65% | viability [4] 98.7% | viability [5] 87.6% | inhibition [6] 2.14% | RAM network inhibition [7] 3.12%

O=C(CSc1nc2ccccc2o1)NCc1ccco1
inactive: growth inhibition [1] -11.6% | growth inhibition [2] -16% | viability increase [3] -3.53% | viability [4] 102% | viability [5] 98% | inhibition [6] 0.97% | RAM network inhibition [7] 5.5%

COc1cccc(C2CC(c3ccc(Cl)cc3)n3nc(N)nc3N2)c1 (centres undefined)
inactive: growth inhibition [1] -3.76% | growth inhibition [2] 1.46% | viability increase [3] 0.04% | viability [4] 100% | viability [5] 91.1% | inhibition [6] 1.63% | RAM network inhibition [7] 7.39%

Cc1ccc(C)c(NC(=O)CSc2nc3c(c(=O)n2C)SC(C)C3)c1 (centres undefined)
inactive: growth inhibition [1] -3.99% | growth inhibition [2] -8.3% | viability increase [3] -3.24% | viability [4] 83.2% | viability [5] 90.8% | inhibition [6] 0.5% | RAM network inhibition [7] 3.86%

CC(=O)N1CCc2cc(S(=O)(=O)Nc3ccccc3N3CCN(C)CC3)ccc21
inactive: growth inhibition [1] -7.73% | growth inhibition [2] -1.75% | viability increase [3] -1.49% | viability [4] 94.8% | viability [5] 85.8% | inhibition [6] 1.71% | RAM network inhibition [7] 0.62%

CCSc1nc2c(c(=O)n1-c1ccc(F)cc1)SCC2
inactive: growth inhibition [1] -7.3% | growth inhibition [2] -6.39% | viability increase [3] -2.75% | viability [4] 89.2% | viability [5] 94.2% | inhibition [6] 1.18% | RAM network inhibition [7] -0.35%

CCCC(=O)Nc1cc(=O)n(C)c(=O)n1C
inactive: growth inhibition [1] -12.8% | growth inhibition [2] -4.53% | viability increase [3] -1.04% | viability [4] 103% | viability [5] 94.8% | inhibition [6] 0.76% | RAM network inhibition [7] -0.88%

Cn1c2c(c(=O)n(C)c1=O)CN(Cc1ccco1)CN2
inactive: growth inhibition [1] -2% | growth inhibition [2] 5.18% | viability increase [3] -2.84% | viability [4] 95.2% | viability [5] 97.7% | inhibition [6] -0.115% | RAM network inhibition [7] -0.06%

Cc1nc2cc(-c3cccc(F)c3)nn2c(C)c1CCC(=O)NC(C)CCc1ccco1 (centres undefined)
inactive: growth inhibition [1] -10.1% | growth inhibition [2] -2.46% | viability increase [3] -1.36% | viability [4] 69.7% | viability [5] 72.6% | inhibition [6] 0.955% | RAM network inhibition [7] 3.16%

O=C(Nc1ccccc1C(=O)N1CCOCC1)c1ccco1
inactive: growth inhibition [1] -6.66% | growth inhibition [2] -11.1% | viability increase [3] -0.74% | viability [4] 101% | viability [5] 105% | inhibition [6] 0.27% | RAM network inhibition [7] 2.67%

Cc1cc2ccccc2n1CCNC(=O)COc1ccccc1
inactive: growth inhibition [1] -3.44% | growth inhibition [2] 11.8% | viability increase [3] -0.8% | viability [4] 99.2% | viability [5] 94.2% | inhibition [6] 2.31% | RAM network inhibition [7] 8.38%

CSc1nc(C)nc2c1c(=O)n(C)c(=O)n2C
inactive: growth inhibition [1] 9.37% | growth inhibition [2] 6.23% | viability increase [3] -1.42% | viability [4] 108% | viability [5] 94.2% | inhibition [6] 0.68% | RAM network inhibition [7] 0.26%

O=C(CCSCCC(=O)NCc1ccco1)NCc1ccco1
inactive: growth inhibition [1] 3.59% | growth inhibition [2] 10.5% | viability increase [3] -1.12% | viability [4] 89% | viability [5] 96% | inhibition [6] 0.745% | RAM network inhibition [7] 6.5%

CNC(=O)CN1C(=O)CSc2ncccc21
inactive: growth inhibition [1] 10.1% | growth inhibition [2] 2.23% | viability increase [3] -0.85% | viability [4] 101% | viability [5] 92.2% | inhibition [6] 1.78% | RAM network inhibition [7] -1.94%

O=C(NCCO)c1ccc2[nH]c3c(c2c1)CCCC3
inactive: growth inhibition [1] -12.1% | growth inhibition [2] -18.9% | viability increase [3] -0.28% | viability [4] 98.9% | viability [5] 96.1% | inhibition [6] 1.46% | RAM network inhibition [7] 4.19%

CNC(=O)c1ccsc1NC(=O)c1ccc(Cl)s1
inactive: growth inhibition [1] -0.67% | growth inhibition [2] 14.4% | viability increase [3] -3.2% | viability [4] 103% | viability [5] 85.6% | inhibition [6] 1.08% | RAM network inhibition [7] 2.36%

O=C(Cn1cc2c(n1)CCCC2)NCCCN1CCN(c2ccccc2F)CC1
inactive: growth inhibition [1] -16.9% | growth inhibition [2] -6.56% | viability increase [3] -3.08% | viability [4] 89.5% | viability [5] 89% | inhibition [6] 0.665% | RAM network inhibition [7] 5.8%

CCc1n[nH]c2c1/C(=N\O)CC(C)(C)C2
inactive: growth inhibition [1] -4.62% | growth inhibition [2] -1.83% | viability increase [3] -2.26% | viability [4] 99.4% | viability [5] 108% | inhibition [6] 1.68% | RAM network inhibition [7] 1.03%

COc1cccc2c(=O)n(CC(=O)N3CCN(c4ccccc4)CC3)ccc12
inactive: growth inhibition [1] -7.37% | growth inhibition [2] -7.01% | viability increase [3] -0.94% | viability [4] 99.7% | viability [5] 98.1% | inhibition [6] 1.39% | RAM network inhibition [7] 4.22%

Cc1ccccc1NC(=O)c1ccc(S(=O)(=O)N(C)C)cc1
inactive: growth inhibition [1] -9.3% | growth inhibition [2] -2.52% | viability increase [3] 0.67% | viability [4] 102% | viability [5] 94% | inhibition [6] 2.17% | RAM network inhibition [7] 2.21%

Cc1cc(N)n2ncc(-c3cccc(Br)c3)c2n1
inactive: growth inhibition [1] 2.1% | growth inhibition [2] -6.45% | viability increase [3] -6.91% | viability [4] 75.4% | viability [5] 71.8% | inhibition [6] 0.315% | RAM network inhibition [7] 1.65%

COc1cccc(-c2csc(NC(=O)C3CC3)n2)c1
inactive: growth inhibition [1] 1.37% | growth inhibition [2] 13.5% | viability increase [3] 4.92% | viability [4] 96.6% | viability [5] 91.5% | inhibition [6] -0.98% | RAM network inhibition [7] 1.49%

N#Cc1cn(CC(=O)NCC2CCCO2)c2ccccc12 (centres undefined)
inactive: growth inhibition [1] 1.68% | growth inhibition [2] -3% | viability increase [3] -1.75% | viability [4] 93.1% | viability [5] 91.4% | inhibition [6] 1.1% | RAM network inhibition [7] 5.31%

CCCCCn1c(NCc2ccco2)nc2ccccc21
inactive: growth inhibition [1] 0.22% | growth inhibition [2] 1.09% | viability increase [3] -5.56% | viability [4] 84.9% | viability [5] 72.9% | inhibition [6] 1.6% | RAM network inhibition [7] 1.9%

CCOc1ccc(N=Cc2c(O)cc(C)oc2=O)cc1
inactive: growth inhibition [1] -1.27% | growth inhibition [2] 8.93% | viability increase [3] -2.82% | viability [4] 107% | viability [5] 101% | inhibition [6] 1.21% | RAM network inhibition [7] 1.99%

CCOC(=O)N1CCN(Cc2nc3c(c(=O)n(C)c(=O)n3C)n2CCC(C)C)CC1
inactive: growth inhibition [1] -5% | growth inhibition [2] -10.9% | viability increase [3] -4.73% | viability [4] 97.3% | viability [5] 99.9% | inhibition [6] 0.37% | RAM network inhibition [7] 8.2%

CCN=C(NCC)SC1CC(=O)N(c2cccc(OC)c2)C1=O (centres undefined)
inactive: growth inhibition [1] 5.98% | growth inhibition [2] 1.56% | viability increase [3] -1.43% | viability [4] 101% | viability [5] 94.6% | inhibition [6] 0.04% | RAM network inhibition [7] 7.47%

COc1ccc(C)c2sc(=NC(=O)C(C)C)n(C)c12
inactive: growth inhibition [1] -6.53% | growth inhibition [2] 2.31% | viability increase [3] -3.89% | viability [4] 90% | viability [5] 92.4% | inhibition [6] 3.1% | RAM network inhibition [7] 6.3%

CC(C)c1nc(SCC(=O)N2CCOCC2)c2c(=O)n(C)c(=O)n(C)c2n1
inactive: growth inhibition [1] 2.91% | growth inhibition [2] -8.92% | viability increase [3] -1.75% | viability [4] 102% | viability [5] 95.6% | inhibition [6] 2.57% | RAM network inhibition [7] -2.21%

C=CCn1c(C(C)NC(=O)C(C)(C)C)nc2ccccc21 (centres undefined)
inactive: growth inhibition [1] -9.47% | growth inhibition [2] -11.3% | viability increase [3] 1.33% | viability [4] 94.8% | viability [5] 95.5% | inhibition [6] 1.41% | RAM network inhibition [7] 0.71%

COc1ccc(NC(=O)C2CCCN2S(=O)(=O)c2ccc3c(c2)CCC(=O)N3)cc1Cl (centres undefined)
inactive: growth inhibition [1] -1.44% | growth inhibition [2] -23.7% | viability increase [3] -2.9% | viability [4] 90.8% | viability [5] 87.7% | inhibition [6] 1.18% | RAM network inhibition [7] 1.9%

O=C(Nc1nccs1)C1CCCN(S(=O)(=O)c2cccc3cccnc23)C1 (centres undefined)
inactive: growth inhibition [1] -3.46% | growth inhibition [2] 11.8% | viability increase [3] -1.85% | viability [4] 71.2% | viability [5] 68.6% | inhibition [6] 1.6% | RAM network inhibition [7] 4.95%

CC1=C(C(N)=O)C(c2ccccc2)n2nc(-c3cccc(C)c3)nc2N1 (centres undefined)
inactive: growth inhibition [1] 3.1% | growth inhibition [2] 2.56% | viability increase [3] -2.74% | viability [4] 98.9% | viability [5] 97.1% | inhibition [6] 0.79% | RAM network inhibition [7] 3.91%

CC1=C(C(=O)OC(C)C)C(c2c(O)ccc3ccccc23)NC(=O)N1 (centres undefined)
inactive: growth inhibition [1] 2.06% | growth inhibition [2] -6.33% | viability increase [3] -3.16% | viability [4] 93.9% | viability [5] 90.7% | inhibition [6] 1.88% | RAM network inhibition [7] 2.42%

CC(=O)NC(C)(C)C1CC=C(C)/C(=N\O)C1 (centres undefined)
inactive: growth inhibition [1] -3.7% | growth inhibition [2] -1.12% | viability increase [3] -0.02% | viability [4] 104% | viability [5] 101% | inhibition [6] 1.36% | RAM network inhibition [7] -0.78%

CC(=O)Nc1cc(-c2nn3c(C)nnc3s2)ccc1C
inactive: growth inhibition [1] 3.93% | growth inhibition [2] 1.4% | viability increase [3] -0.1% | viability [4] 98.7% | viability [5] 90.3% | inhibition [6] 3.41% | RAM network inhibition [7] 3.72%
